Series [1] deals with Escherichia coli. Put plainly: In vitro antibacterial activity was tested for Escherichia coli H560. It is filed as functional. An outline of the steps: (§1)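 Microtitration (microdilution) MIC determination in μg/mL against a panel of Gram-positive, Gram-negative and anaerobic organisms. Values come from duplicate or triplicate experiments and are stated accurate to ±50%.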

Series [2] has as its system Escherichia coli. Put plainly: In vitro antibacterial activity was tested for Escherichia coli Vogel. Format: functional. In short, it runs like this: as §1
The test system of another series is Enterobacter cloacae. The experiment in a line: In vitro antibacterial activity was tested for Enterobacter cloacae HA2646. Format: functional.
The subject of the next series is Klebsiella pneumoniae. Put plainly: In vitro antibacterial activity was tested for Klebsiella pneumoniae MGH-2. Format: functional. An outline of the steps: as §1
A further series concerns Providencia rettgeri. The experiment in a line: In vitro antibacterial activity was tested for Providencia rettgeri H1771. It is filed as functional. In short, it runs like this: as §1
The subject of another series is Pseudomonas aeruginosa. Put plainly: In vitro antibacterial activity was tested for Pseudomonas aeruginosa UI-18. Format: functional. An outline of the steps: as §1
The subject of series [3] is Staphylococcus aureus. Put plainly: In vitro antibacterial activity was tested for Staphylococcus aureus H228. Format: functional. In short, it runs like this: as §1
Series [4] concerns Staphylococcus aureus. The experiment in a line: In vitro antibacterial activity was tested for Staphylococcus aureus UC-76. It is filed as functional. An outline of the steps:
as §1

Series [5] concerns V79. Put plainly: (§2) Clonogenic cytotoxicity against Chinese hamster V-79 cells. It is filed as functional, cell-based. Conditions: Cricetulus griseus. An outline of the steps: (§3)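 Chinese hamster V-79 cells grown overnight, then exposed to drug 3 h at 37 °C; drug medium replaced with fresh medium, cells incubated 5 days and scored for colony formation. IC50 (μg/mL) taken as concentration inhibiting colony formation by 50% versus control.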

The next series has as its system Streptococcus pneumoniae. Put plainly: In vitro antibacterial activity was tested for Streptococcus pneumoniae SV-1. It is filed as functional. In short, it runs like this:
as §1

The next series deals with Streptococcus pyogenes. The experiment in a line: In vitro antibacterial activity was tested for Streptococcus pyogenes C203. It is filed as functional. In short, it runs like this:
as §1

Another series has as its system Enterococcus faecalis. Put plainly: In vitro antibacterial activity was tested for Streptococcus faecalis MGH-2. Format: functional. An outline of the steps:
as §1

A further series concerns Bacteroides fragilis. Put plainly: In vitro antibacterial activity against Bacteroides fragilis BFA. Format: functional. In short, it runs like this:
as §1

A further series relates to Clostridioides difficile. Put plainly: In vitro antibacterial activity was tested for Clostridium diff CD1-1. Format: functional.
A further series relates to Clostridium perfringens. The experiment in a line: In vitro antibacterial activity against Clostridium perfringens CP 3-1. Format: functional.
The species entered for series [6] is Mus musculus. The experiment in a line: (§4) Phototoxic skin reaction in depilated female CD-1 mice. Format: toxicity, organism-based. To be noted: in vivo. An outline of the steps:
(§5)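 Female CD-1 mice, depilated, given a single oral or subcutaneous dose. UVA (320–400 nm) exposure for 3 h, starting 1 h post-dose. Initial doses were 30, 100 and 300 mg/kg. PTD50 (dose giving phototoxic skin reaction in 50% of mice) derived by probit method. First day of positive reaction and no-effect dose taken from raw data.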

The species named for series [7] is Mus musculus. The series is described as §4. Format: functional. In short, it runs like this:
as §5

The subject of series [8] is Peptoniphilus asaccharolyticus. The experiment in a line: In vitro antibacterial activity was tested for Pepto asac PA 3-1. Format: functional. An outline of the steps: as §1
A further series relates to Cutibacterium acnes. Put plainly: In vitro antibacterial activity was tested for Propion acnes PA5-1. It is filed as functional. An outline of the steps:
as §1

Series [9] has as its system V79. The description is as §2. Format: functional. Conditions: Cricetulus griseus. An outline of the steps:
as §3

The IC50 is the concentration needed to halve the response being measured.

Each structure is given as a SMILES string. In brackets after ≈: the same amount, converted by molar mass.

Turning to `NCC1CCCN(c2nc3c(cc2F)c(=O)c(C(=O)O)cn3C2CC2)C1` (centres undefined), the MIC against Escherichia coli [1] came out at 0.4 µg/mL (≈ 1.11 µM); against Escherichia coli [2], 0.4 µg/mL (≈ 1.11 µM); against Enterobacter cloacae it was 0.4 µg/mL (≈ 1.11 µM); with Klebsiella pneumoniae, 0.8 µg/mL (≈ 2.22 µM); against Providencia rettgeri it was 1.6 µg/mL (≈ 4.44 µM); in the series on Pseudomonas aeruginosa, 6.3 µg/mL (≈ 17.5 µM). The MIC against Staphylococcus aureus [3] worked out at 1.6 µg/mL (≈ 4.44 µM); with Staphylococcus aureus [4], 0.2 µg/mL (≈ 0.555 µM); against Streptococcus pneumoniae, 0.2 µg/mL (≈ 0.555 µM); against Streptococcus pyogenes, 0.2 µg/mL (≈ 0.555 µM); with Enterococcus faecalis it was 0.4 µg/mL (≈ 1.11 µM). For the same compound, in the series with V79 [5], the IC50 came to 290 µg/mL (≈ 805 µM).

Take `C[C@@H]1CN(c2c(F)c(N)c3c(=O)c(C(=O)O)cn(C4CC4)c3c2F)C[C@H](C)N1` [SPARFLOXACIN]: the MIC was determined as 1.6 µg/mL (≈ 4.08 µM) in the series on Bacteroides fragilis; 6.3 µg/mL (≈ 16.1 µM) in the series on Clostridioides difficile; 0.2 µg/mL (≈ 0.51 µM) against Clostridium perfringens; 0.4 µg/mL (≈ 1.02 µM) in series [8]; 0.4 µg/mL (≈ 1.02 µM) in the series with Cutibacterium acnes. This compound gave a PTD50 in the series filed under Mus musculus [6] of 28 mg. The same compound had a No effect dose in the series listed under Mus musculus [7] of 18 mg. For the same compound, the IC50 in the series on V79 [5] stood at 370 µg/mL (≈ 943 µM).

Take `NCC1CCCN(c2cc3c(cc2F)c(=O)c(C(=O)O)cn3C2CC2)C1` (centres undefined): the MIC is 0.4 µg/mL (≈ 1.11 µM) against Escherichia coli [1]; 0.4 µg/mL (≈ 1.11 µM) against Escherichia coli [2]; 0.4 µg/mL (≈ 1.11 µM) in the series with Enterobacter cloacae; 0.8 µg/mL (≈ 2.23 µM) against Klebsiella pneumoniae; 1.6 µg/mL (≈ 4.45 µM) against Providencia rettgeri; 3.1 µg/mL (≈ 8.63 µM) against Pseudomonas aeruginosa. Also, the MIC in the series with Staphylococcus aureus [3] stood at 0.8 µg/mL (≈ 2.23 µM); in the series with Staphylococcus aureus [4] it was 0.1 µg/mL (≈ 0.278 µM); against Streptococcus pneumoniae it was 0.1 µg/mL (≈ 0.278 µM); against Streptococcus pyogenes, 0.05 µg/mL (≈ 0.139 µM); against Enterococcus faecalis it was 0.2 µg/mL (≈ 0.556 µM). For the same compound, in the series on V79 [5], the midpoint of inhibition, the IC50, lay at 220 µg/mL (≈ 612 µM).

As for `COc1c(N2CCC(N)C2)c(F)cc2c(=O)c(C(=O)O)cn(C3CC3)c12` (centres undefined), the MIC with Bacteroides fragilis was found to be 0.2 µg/mL (≈ 0.553 µM); against Clostridioides difficile it was 0.4 µg/mL (≈ 1.11 µM); in the series on Clostridium perfringens, 0.1 µg/mL (≈ 0.277 µM); against Escherichia coli [1], 0.013 µg/mL (≈ 0.036 µM); against Escherichia coli [2], 0.025 µg/mL (≈ 0.0692 µM); with Enterobacter cloacae, 0.025 µg/mL (≈ 0.0692 µM). Further, the MIC with Klebsiella pneumoniae is 0.05 µg/mL (≈ 0.138 µM); in series [8], 0.8 µg/mL (≈ 2.21 µM); with Providencia rettgeri it was 0.1 µg/mL (≈ 0.277 µM); against Pseudomonas aeruginosa, 0.4 µg/mL (≈ 1.11 µM); in the series on Staphylococcus aureus [3], 0.05 µg/mL (≈ 0.138 µM); with Staphylococcus aureus [4], 0.013 µg/mL (≈ 0.036 µM). Also, the MIC in the series on Streptococcus pneumoniae worked out at 0.025 µg/mL (≈ 0.0692 µM); in the series with Streptococcus pyogenes, 0.025 µg/mL (≈ 0.0692 µM); with Enterococcus faecalis it was 0.05 µg/mL (≈ 0.138 µM); with Cutibacterium acnes, 0.4 µg/mL (≈ 1.11 µM). The PTD50 in the series listed under Mus musculus [6] is more than 100 mg. Besides, the No effect dose in the series listed under Mus musculus [7] is 100 mg.

Regarding `NCC1CCCN(c2c(F)cc3c(=O)c(C(=O)O)cn(C4CC4)c3c2Cl)C1` (centres undefined), the MIC in the series on Escherichia coli [1] is 0.05 µg/mL (≈ 0.127 µM); against Escherichia coli [2] it was 0.1 µg/mL (≈ 0.254 µM); against Enterobacter cloacae, 0.2 µg/mL (≈ 0.508 µM); in the series on Klebsiella pneumoniae, 0.2 µg/mL (≈ 0.508 µM); in the series with Providencia rettgeri it was 0.2 µg/mL (≈ 0.508 µM); against Pseudomonas aeruginosa, 1.6 µg/mL (≈ 4.06 µM). The MIC in the series with Staphylococcus aureus [3] was 0.025 µg/mL (≈ 0.0635 µM); in the series on Staphylococcus aureus [4], 0.003 µg/mL (≈ 0.00762 µM); against Streptococcus pneumoniae, 0.003 µg/mL (≈ 0.00762 µM); against Streptococcus pyogenes it was 0.003 µg/mL (≈ 0.00762 µM); against Enterococcus faecalis, 0.05 µg/mL (≈ 0.127 µM). The compound also returned a 50% inhibitory concentration (IC50) with V79 [5] of 17 µg/mL (≈ 43.2 µM).

Consider `COc1c(N2CCCC(CN)C2)c(F)cc2c(=O)c(C(=O)O)cn(C3CC3)c12` (centres undefined), for which the MIC in the series with Escherichia coli [1] is 0.1 µg/mL (≈ 0.257 µM); in the series with Escherichia coli [2] it was 0.2 µg/mL (≈ 0.514 µM); against Enterobacter cloacae, 0.2 µg/mL (≈ 0.514 µM); against Klebsiella pneumoniae it was 0.4 µg/mL (≈ 1.03 µM); against Providencia rettgeri it was 0.8 µg/mL (≈ 2.05 µM); with Pseudomonas aeruginosa, 3.1 µg/mL (≈ 7.96 µM). Moreover, the MIC turned out to be 0.05 µg/mL (≈ 0.128 µM) in the series on Staphylococcus aureus [3]; 0.006 µg/mL (≈ 0.0154 µM) with Staphylococcus aureus [4]; 0.006 µg/mL (≈ 0.0154 µM) in the series on Streptococcus pneumoniae; 22 µg/mL (≈ 56.5 µM) against V79 [9]; 0.006 µg/mL (≈ 0.0154 µM) in the series with Streptococcus pyogenes; 0.05 µg/mL (≈ 0.128 µM) against Enterococcus faecalis.

These data come from ChEMBL document CHEMBL1128719, “The synthesis, structure-activity, and structure-side effect relationships of a series of 8-alkoxy- and 5-amino-8-alkoxyquinolone antibacterial agents” (J Med Chem, 1995).
